Experimental data as given in paper PMC5784828 (Biochemical and biophysical research communications, 2018).

System: MDA-MB-231 cells
Experiment: Scratch cell migration assay
Type: cell-based
Conditions: 1 μM, MDA-MB-231, 18 hr
How it was run: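 MDA-MB-231 cells were grown at 37°C, 5% CO2, in high-glucose DMEM with 10% FBS, L-glutamine, penicillin/streptomycin and 15 mM HEPES. A scratch was made in a confluent monolayer, then test compound or 1% DMSO (solvent control) was added in normal growth medium. The same scratch area was photographed at 0 and 18–24 hr. Duplicate or single wells; four independent experiments; images representative.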

CN(C)Cc1cccc(N/C(=C2\C(=O)Nc3cc(C(N)=O)ccc32)c2ccccc2)c1 [BIX02188]
Effect on scratch healing (cell migration): showed inhibition of scratch healing
